Data from ChEMBL document CHEMBL3817773, “Antibacterial activities of fluorescent nano assembled triphenylamine phosphonium ionic liquids” (Bioorg Med Chem Lett, 2016).
Calls of active or inactive are those of the source. The rule behind the calls is not given here.

What was measured:
Klebsiella pneumoniae = experiment: Antimicrobial activity against Klebsiella pneumoniae CIP 82.91 after 18 to 20 hrs by broth dilution method; assay type: functional
Outline: (§1)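 MICs measured against a panel of ESKAPE-representative strains, including S. aureus SA1199, at concentrations up to 64 mg/L.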

Staphylococcus aureus [1] = experiment: Antimicrobial activity against Staphylococcus aureus CIP 76.25 after 18 to 20 hrs by broth dilution method; assay type: functional; outline: as §1
Enterococcus faecium = experiment: Antimicrobial activity against Enterococcus faecium DSMZ 20477 after 18 to 20 hrs by broth dilution method; assay type: functional; outline: as §1
Acinetobacter baumannii = experiment: Antimicrobial activity against Acinetobacter baumannii ATCC 19606 after 18 to 20 hrs by broth dilution method; assay type: functional; outline: as §1
Pseudomonas aeruginosa = experiment: Antimicrobial activity against Pseudomonas aeruginosa CIP 100720 after 18 to 20 hrs by broth dilution method; assay type: functional; outline: as §1
Klebsiella aerogenes = experiment: Antimicrobial activity against Enterobacter aerogenes ATCC 13048 after 18 to 20 hrs by broth dilution method; assay type: functional; outline: as §1
Escherichia coli = experiment: Antimicrobial activity against Escherichia coli CIP 54.8 after 18 to 20 hrs by broth dilution method; assay type: functional; outline: as §1
Staphylococcus aureus [2] = experiment: Antimicrobial activity against Staphylococcus aureus SA1199 after 18 to 20 hrs by broth dilution method; assay type: functional; outline: as §1
Staphylococcus aureus [3] = experiment: Antimicrobial activity against multi-drug resistant Staphylococcus aureus SA1199B overexpressing NorA after 18 to 20 hrs by broth dilution method; assay type: functional
Outline: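 MIC read against the NorA-overproducing S. aureus SA1199B, tested alongside its isogenic parent strain SA1199. Compounds were tested at concentrations up to 64 mg/L.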

Staphylococcus aureus [4] = experiment: Bactericidal activity against Staphylococcus aureus CIP 76.25 assessed as log reduction in bacterial count at 2 mg/L after 30 mins by time kill assay relative to control; assay type: functional
Outline: (§2)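 Time-kill assay on S. aureus CIP 7625 exposed to 2 mg/L, with untreated control in parallel. Viability was followed by CFU counts over time, and log10 CFU/mL reduction was read at 30 min and 2 h of incubation.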

Staphylococcus aureus [5] = experiment: Bactericidal activity against Staphylococcus aureus CIP 76.25 assessed as log reduction in bacterial count at 2 mg/L after 2 hrs by time kill assay relative to control; assay type: functional; outline: as §2
Staphylococcus aureus [6] = experiment: Drug uptake in Staphylococcus aureus CIP 76.25 at 2 mg/L after 1.7 to 35 sec by fluorescence microscopic analysis; assay type: ADME, organism-based; settings: in vivo
Outline: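 Uptake was tracked through the intrinsic fluorescence of the triphenylamine moiety, using fluorescence microscopy of bacteria during incubation to follow accumulation kinetics over seconds.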

HepG2 = experiment: Cytotoxicity against human HepG2 cells assessed as reduction in cell viability after 24 hrs by WST1 assay; assay type: cell-based; settings: HepG2, 24 h
Staphylococcus aureus [7] = experiment: Drug uptake in Staphylococcus aureus CIP 76.25 at 2 mg/L after 1.7 to 35 sec by phase contrast microscopic analysis; assay type: ADME, organism-based; settings: in vivo
Staphylococcus aureus [8] = experiment: Growth inhibition of Staphylococcus aureus CIP 76.25 at 2 mg/L by time kill assay relative to control; assay type: functional, organism-based
Outline: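 S. aureus CIP 7625 proliferation was followed by absorbance at 600 nm, with or without 2 mg/L, against an untreated control curve.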

Staphylococcus aureus [9] = experiment: Inhibition of metabolic activity in Staphylococcus aureus CIP 76.25 assessed as inhibition of resazurin reduction to resorufin at 2 mg/L treated for 15 mins measured over 2 to 6 hrs by CellTiter-Blue assay; assay type: functional, organism-based
Outline: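 S. aureus CIP 7625 was treated 15 min with 2 mg/L, then metabolic activity was monitored as the rate of resazurin reduction to resorufin, compared with the untreated control.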

SMILES: CCCC[P+](CCCC)(CCCC)CCCCCCOCc1ccc(N(c2ccccc2)c2ccccc2)cc1.[Br-]
- MIC (Klebsiella pneumoniae): 8 µg/mL
- MIC (Staphylococcus aureus [1]): 0.5 µg/mL
- MIC (Enterococcus faecium): 1 µg/mL
- MIC (Acinetobacter baumannii): 16 µg/mL
- MIC (Pseudomonas aeruginosa): > 64 µg/mL
- MIC (Klebsiella aerogenes): 32 µg/mL
- MIC (Escherichia coli): 16 µg/mL
- MIC (Staphylococcus aureus [2]): 0.5 µg/mL
- MIC (Staphylococcus aureus [3]): 0.5 µg/mL
- Activity (Staphylococcus aureus [4]): >3 log10CFU/ml
- Activity (Staphylococcus aureus [5]): >4 log10CFU/ml
- Drug uptake (Staphylococcus aureus [6]): Active
- IC50 (HepG2): < 0.124 µg/mL
- Drug uptake (Staphylococcus aureus [7]): Active

SMILES: CCCCCC[P+](CCCC)(CCCC)CCCC.[Cl-]
- MIC (Klebsiella pneumoniae): > 64 µg/mL
- MIC (Staphylococcus aureus [1]): > 64 µg/mL
- MIC (Enterococcus faecium): > 64 µg/mL
- MIC (Acinetobacter baumannii): > 64 µg/mL
- MIC (Pseudomonas aeruginosa): > 64 µg/mL
- MIC (Klebsiella aerogenes): > 64 µg/mL
- MIC (Escherichia coli): > 64 µg/mL
- MIC (Staphylococcus aureus [2]): > 64 µg/mL
- MIC (Staphylococcus aureus [3]): > 64 µg/mL
- IC50 (HepG2): 5.42 µg/mL

SMILES: CCCC[P+](CCCC)(CCCC)CCCCCCOCc1ccc(N(c2ccccc2)c2ccccc2)cc1.[I-]
- MIC (Klebsiella pneumoniae): 16 µg/mL
- MIC (Staphylococcus aureus [1]): 1 µg/mL
- MIC (Enterococcus faecium): 2 µg/mL
- MIC (Acinetobacter baumannii): 16 µg/mL
- MIC (Pseudomonas aeruginosa): 32 µg/mL
- MIC (Klebsiella aerogenes): 32 µg/mL
- MIC (Escherichia coli): 16 µg/mL
- MIC (Staphylococcus aureus [2]): 1 µg/mL
- MIC (Staphylococcus aureus [3]): 1 µg/mL
- IC50 (HepG2): < 0.124 µg/mL

SMILES: CCCC[P+](CCCC)(CCCC)CCCCCCOC.[Br-]
- MIC (Klebsiella pneumoniae): > 64 µg/mL
- MIC (Staphylococcus aureus [1]): > 64 µg/mL
- MIC (Enterococcus faecium): > 64 µg/mL
- MIC (Acinetobacter baumannii): > 64 µg/mL
- MIC (Pseudomonas aeruginosa): > 64 µg/mL
- MIC (Klebsiella aerogenes): > 64 µg/mL
- MIC (Escherichia coli): > 64 µg/mL
- MIC (Staphylococcus aureus [2]): > 64 µg/mL
- MIC (Staphylococcus aureus [3]): > 64 µg/mL
- IC50 (HepG2): 0.712 µg/mL

SMILES: CCCC[P+](CCCC)(CCCC)CCCCCCOCc1ccc(N(c2ccccc2)c2ccccc2)cc1.[Cl-]
- MIC (Klebsiella pneumoniae): 16 µg/mL
- MIC (Staphylococcus aureus [1]): 1 µg/mL
- MIC (Enterococcus faecium): 1 µg/mL
- MIC (Acinetobacter baumannii): 16 µg/mL
- MIC (Pseudomonas aeruginosa): 32 µg/mL
- MIC (Klebsiella aerogenes): 16 µg/mL
- MIC (Escherichia coli): 16 µg/mL
- MIC (Staphylococcus aureus [2]): 0.5 µg/mL
- MIC (Staphylococcus aureus [3]): 0.5 µg/mL
- IC50 (HepG2): < 0.124 µg/mL

SMILES: CCCCCC[P+](CCCC)(CCCC)CCCC.[Br-]
- MIC (Klebsiella pneumoniae): > 64 µg/mL
- MIC (Staphylococcus aureus [1]): > 64 µg/mL
- MIC (Enterococcus faecium): > 64 µg/mL
- MIC (Acinetobacter baumannii): > 64 µg/mL
- MIC (Pseudomonas aeruginosa): > 64 µg/mL
- MIC (Klebsiella aerogenes): > 64 µg/mL
- MIC (Escherichia coli): > 64 µg/mL
- MIC (Staphylococcus aureus [2]): > 64 µg/mL
- MIC (Staphylococcus aureus [3]): > 64 µg/mL
- IC50 (HepG2): < 0.124 µg/mL

SMILES: c1ccc(N(c2ccccc2)c2ccccc2)cc1
- MIC (Klebsiella pneumoniae): > 64 µg/mL
- MIC (Staphylococcus aureus [1]): > 64 µg/mL
- MIC (Enterococcus faecium): > 64 µg/mL
- MIC (Acinetobacter baumannii): > 64 µg/mL
- MIC (Pseudomonas aeruginosa): > 64 µg/mL
- MIC (Klebsiella aerogenes): > 64 µg/mL
- MIC (Escherichia coli): > 64 µg/mL
- MIC (Staphylococcus aureus [2]): > 64 µg/mL
- MIC (Staphylococcus aureus [3]): > 64 µg/mL
- IC50 (HepG2): < 0.124 µg/mL

SMILES: CCCC[P+](CCCC)(CCCC)CCCCCCOCc1ccc(N(c2ccccc2)c2ccccc2)cc1
- growth inhibition (GI) (Staphylococcus aureus [8]): Active
- inhibition (Staphylococcus aureus [9]): Active

SMILES: CCCCCC[P+](CCCC)(CCCC)CCCC.[I-]
- MIC (Klebsiella pneumoniae): > 64 µg/mL
- MIC (Staphylococcus aureus [1]): > 64 µg/mL
- MIC (Enterococcus faecium): > 64 µg/mL
- MIC (Acinetobacter baumannii): > 64 µg/mL
- MIC (Pseudomonas aeruginosa): > 64 µg/mL
- MIC (Klebsiella aerogenes): > 64 µg/mL
- MIC (Escherichia coli): > 64 µg/mL
- MIC (Staphylococcus aureus [2]): > 64 µg/mL
- MIC (Staphylococcus aureus [3]): > 64 µg/mL
- IC50 (HepG2): 0.189 µg/mL
